Test results as given in PubChem BioAssay AID624109 (Broad Institute, 2012).
Results filed as inconclusive are left out. Active and inactive are the calls of the source.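 Rule for the calls: active = curve reaches the -35% threshold at a concentration no more than twice the top valid dose, in duplicate at both wavelengths; inconclusive = no clear call, values can overlap the other calls; inactive = the rest, including effects opposite to the expected decrease.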

assay: P. aeruginosa growth delay under iron chelation, dose response, absorbance 405 nm, dry powder, set 6 (AID 624109); settings: P. aeruginosa growth with EDDHA, active compounds read low; at 0.056 µM unless noted
Outline: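 Test system – P. aeruginosa ATCC 15692 bacteria · Input – final OD600 0.0000005 inoculum · Medium – succinate M9 medium at pH 7.0 with iron chelator EDDHA · Incubation – 24-30 h growth at 37 °C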

Max activity, inactive:
CCCCC(C#N)c1ccc(F)cn1 (centres undefined) -30.6% [at 0.5 µM], COCCC(C#N)c1ccc(Cl)cc1 (centres undefined) -41.4%, CCCCC(C#N)c1ccc(F)cc1 (centres undefined) -50.3% [at 1.5 µM], CCCCC(C#N)c1ccc(Cl)cc1 (centres undefined) -39.1% [at 0.16 µM], COCCC(C#N)c1ccc(F)cc1 (centres undefined) -46.3% [at 0.5 µM], N#CC(c1ccc(F)cc1)c1cccc(Cl)n1 (centres undefined) -43.2% [at 0.16 µM], N#CC(c1ccc(Cl)cc1)c1ccccn1 (centres undefined) -55.2%, CCCCC(C#N)c1ccc(Cl)cn1 (centres undefined) -57.2%, CN(C)CCCC(C#N)c1ccc(Cl)cc1 (centres undefined) -33.4%, Clc1ccc(C(c2cccc(Cl)n2)c2nn[nH]n2)cc1 (centres undefined) 10.4% [at 13.5 µM], CCCCC(C#N)c1ccccn1 (centres undefined) 1.07% [at 120 µM], N#CC1c2ccc(Cl)cc2CCc2cccnc21 (centres undefined) -36.3% [at 4.6 µM], COCCNC(C#N)c1ccc(Cl)cc1 (centres undefined) -29.7% [at 4.6 µM], N#Cc1cccc(C(C#N)c2ccc(F)cc2)n1 (centres undefined) 19% [at 0.0195 µM]
